{"source": "paper PMC5855950", "about": "(RNA, 2018)", "key": {"[1]": {"system": "DsRedCAG250 Drosophila", "assay": "Climbing ability assay, DsRedCAG250 Drosophila", "format": "in vivo", "conditions": "100 µM at third instar larval stage; elav>DsRedCAG250 flies at 5, 10 and 15 dpe", "in_short": "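Flies carried elav-GAL4 and UAS-DsRedCAG250 and were reared at 25°C. Larval dosing was a 2 h feed of third instar larvae on peptide in 2% sucrose at room temperature, with climbing tested at 5, 10 and 15 dpe. Adult dosing: 5 or 10 dpe flies were starved 8 h, then fed overnight on peptide-sucrose filter paper, and tested at 10 or 15 dpe.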"}, "[2]": {"system": "EGFPCAG78-expressing HEK293 cells", "assay": "LDH assay: suppression of death of EGFPCAG78-expressing HEK293 cells", "format": "cell-based, human", "conditions": "scrambled control, Supplemental Fig. S1", "in_short": "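HEK293 cells were grown in DMEM with 10% FBS at 37°C and 5% CO2 and seeded at 1 × 10^5 per well. They were lipofected with pEGFPCAG78, and TAT-peptide was added immediately after at 0.1–25 µM (8 levels). LDH activity in the medium was read at 72 h and normalised to the no-peptide control. IC50 came from variable-slope nonlinear regression; at least 3 repeats.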"}, "[3]": {"system": "HBB mRNA", "assay": "Real-time PCR: HBB mRNA expression in HEK293 cells", "format": "cell-based, human", "conditions": "three repeats", "in_short": "(§1)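 RNA was extracted from HEK293 cells with TRIzol. One µg was reverse transcribed using random hexamer primers. GADD45A and HBB transcripts were quantified with TaqMan gene expression probes on a real-time PCR system.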"}, "[4]": {"system": "Htt-exon1Q93 Drosophila", "assay": "Pseudopupil assay, Htt-exon1Q93 Drosophila", "format": "in vivo", "conditions": "100 µM at third instar larval stage, 1 dpe adults", "in_short": "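Flies were raised at 21.5°C. Third instar larvae fed 2 h at room temperature on peptide in 2% sucrose solution. Rhabdomeres per ommatidium were counted by pseudopupil assay at 1 dpe for Htt-exon1Q93 flies and 12 dpe for flMJDQ84 flies. Experiments were repeated at least three times (n = 10 fly heads), as mean ± SEM, one-way ANOVA with Tukey test.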"}, "[5]": {"system": "GADD45A mRNA", "assay": "Real-time PCR: GADD45A mRNA expression in HEK293 cells", "format": "cell-based, human", "conditions": "three repeats", "in_short": "as §1"}}}
{"sequence": "YGRKKRRQRRRGGEDIKSRVEAASILYFIKKK [TAT-BIND-S]", "values": [{"measurement": "climbing defects, larval treatment", "setting": "[1]", "value": "had no effect"}, {"measurement": "effect on cell death", "setting": "[2]", "value": "did not suppress or elicit cell death"}, {"measurement": "HBB mRNA expression", "setting": "[3]", "value": "no significant change"}, {"measurement": "retinal degeneration, Htt-exon1Q93", "setting": "[4]", "value": "but not TAT-BIND-S"}, {"measurement": "GADD45A mRNA expression", "setting": "[5]", "value": "no significant change"}]}
